ChEMBL document CHEMBL3102816, “Design, synthesis and molecular modeling of novel N-acylhydrazone derivatives as pyruvate dehydrogenase complex E1 inhibitors” (Bioorg Med Chem, 2014)

Assay: Inhibition of Escherichia coli […] expressed in Escherichia coli TB1 using sodium pyruvate as substrate assessed as reduction of 2,6-DCPIP preincubated for 3 mins followed by ThDP addition
Procedure, shortened: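 MBP-fused E. coli PDHc-E1 from plasmid pMal-C2X in strain TB1 (LB with 2% glucose, ampicillin, 37 °C to A600 0.6–0.8; 0.5 mM IPTG, 7 h, 25 °C), MBP affinity-purified, Bradford-quantified. Reaction: 50 mM K3PO4 pH 7.2, 2.0 mM pyruvate, 0.8 mM 2,6-DCPIP, enzyme, inhibitor at varied concentrations; 3 min at 37 °C, then ThDP added; DCPIP reduction read at 600 nm.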

IC50 [µM]	Compound
3.43	Cc1ncc(Cn2nnc(C(=O)N/N=C/c3ccc(O)cc3)c2C)c(N)n1
11.6	Cc1ncc(Cn2nnc(C(=O)N/N=C/c3ccccc3O)c2C)c(N)n1
1.92	Cc1ncc(Cn2nnc(C(=O)N/N=C/c3ccc(C(F)(F)F)cc3)c2C)c(N)n1
1.71	Cc1ncc(Cn2nnc(C(=O)N/N=C/c3ccc(Cl)c([N+](=O)[O-])c3)c2C)c(N)n1
23.4	Cc1ncc(Cn2nnc(C(=O)N/N=C/c3cccc(O)c3)c2C)c(N)n1
8	Cc1ncc(Cn2nnc(C(=O)N/N=C/c3ccc(F)cc3)c2C)c(N)n1
0.65	Cc1ncc(Cn2nnc(C(=O)N/N=C/c3ccc([N+](=O)[O-])cc3)c2C)c(N)n1
110	Cc1ncc(Cn2nnc(C(=O)N/N=C/c3ccccc3)c2C)c(N)n1
1.89	Cc1ncc(Cn2nnc(C(=O)N/N=C/c3ccc(Br)cc3)c2C)c(N)n1
20.9	Cc1cccc(/C=N/NC(=O)c2nnn(Cc3cnc(C)nc3N)c2C)c1
13.6	Cc1ncc(Cn2nnc(C(=O)N/N=C/c3ccccc3Cl)c2C)c(N)n1
50.3	Cc1ccc(/C=N/NC(=O)c2nnn(Cc3cnc(C)nc3N)c2C)cc1
14.5	Cc1ncc(Cn2nnc(C(=O)N/N=C/c3ccc4c(c3)OCO4)c2C)c(N)n1
22.8	Cc1ncc(Cn2nnc(C(=O)N/N=C/c3ccccn3)c2C)c(N)n1
53.8	Cc1ncc(Cn2nnc(C(=O)N/N=C/c3ccccc3Br)c2C)c(N)n1
2.35	Cc1ncc(Cn2nnc(C(=O)N/N=C/c3ccc(Cl)cc3)c2C)c(N)n1
